Active and inactive are the calls of the source. The calls are words filed in the database; no cut-off is given here. Where a SMILES comes first, the peptide text is derived from it. Bridges are numbered along the chain shown (N, C = ends). Roman numbers before positions name the chains, in order. [ ]: non-standard residue; d: D form. The star is where a group is joined. 5TAMRA = CN(C)c1ccc2c(c1)Oc1cc(N(C)C)ccc1C21OC(=O)c2cc(C(=O)*)ccc21; Cha = N[C@@H](CC1CCCCC1)C(=O)O
Columns and labels:
[1] = system: Lipid bilayer; test: Binding affinity to cardiolipin-rich POPC/POPE by fluorescence based analysis
Summary of the method: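 NBD-labelled peptide monomer at 1 μM in PBS, mixed with liposomes of POPC/POPE (2:1) containing 10% CL, with CL-free POPC/POPE liposomes for comparison. Association was followed by NBD fluorescence (ex 467/em 536 nm), n = 3. For dissociation, liposomes were at 100 μM and unlabelled acetylated peptide was added stepwise up to 40 μM, with a 10 min dark incubation before each read.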

[2] = system: Lipid bilayer; test: Binding affinity to DLCL-rich POPC/POPE by fluorescence based analysis
[3] = Drug localization in mitochondria of human HeLa cells at EC50 incubated for 3 hrs by fluorescence based assay; format: ADME

Activity [1]	Activity [2]	SMILES	Drug uptake [3] [%]
Active	Active	CC(=O)N[C@@H](CC1CCCCC1)C(=O)N[C@@H](CS)C(=O)N[C@@H](CCCNC(=N)N)C(=O)N[C@@H](CC(C)C)C(=O)N[C@@H](CC1CCCCC1)C(=O)N[C@@H](CCCNC(=N)N)C(=O)N[C@@H](CCCNC(=N)N)C(=O)N[C@@H](CC1CCCCC1)C(=O)N[C@@H](CS)C(=O)N[C@@H](CCCNC(=N)N)C(N)=O (Ac-[Cha]CRL[Cha]RR[Cha]CR-NH2)	
		CC(=O)N[C@@H](CC1CCCCC1)C(=O)N[C@H]1CSSC[C@@H](C(=O)N[C@@H](CCCNC(=N)N)C(N)=O)NC(=O)[C@H](CC2CCCCC2)NC(=O)[C@H](CCCNC(=N)N)NC(=O)[C@H](CCCNC(=N)N)NC(=O)[C@H](CC(C)C)NC(=O)[C@H](CC2CCCCC2)NC(=O)[C@H](CCCNC(=N)N)NC(=O)[C@@H](NC(=O)[C@H](CC2CCCCC2)NC(=O)c2ccc3c(c2)C(=O)OC32c3ccc(N(C)C)cc3Oc3cc(N(C)C)ccc32)CSSC[C@@H](C(=O)N[C@@H](CCCNC(=N)N)C(N)=O)NC(=O)[C@H](CC2CCCCC2)NC(=O)[C@H](CCCNC(=N)N)NC(=O)[C@H](CCCNC(=N)N)NC(=O)[C@H](CC(C)C)NC(=O)[C@H](CC2CCCCC2)NC(=O)[C@H](CCCNC(=N)N)NC1=O (I: Ac-[Cha]CR[Cha]LRR[Cha]CR-NH2 / II: 5TAMRA-[Cha]CR[Cha]LRR[Cha]CR-NH2; disulfide I:2-II:9, I:9-II:2)	53
		CC(=O)N[C@@H](CC1CCCCC1)C(=O)N[C@H]1CSSC[C@@H](C(=O)N[C@@H](CCCNC(=N)N)C(N)=O)NC(=O)[C@H](CC(C)C)NC(=O)[C@H](CCCNC(=N)N)NC(=O)[C@H](CCCNC(=N)N)NC(=O)[C@H](CC2CCCCC2)NC(=O)[C@H](CC2CCCCC2)NC(=O)[C@H](CCCNC(=N)N)NC(=O)[C@@H](NC(=O)[C@H](CC2CCCCC2)NC(=O)c2ccc3c(c2)C(=O)OC32c3ccc(N(C)C)cc3Oc3cc(N(C)C)ccc32)CSSC[C@@H](C(=O)N[C@@H](CCCNC(=N)N)C(N)=O)NC(=O)[C@H](CC(C)C)NC(=O)[C@H](CCCNC(=N)N)NC(=O)[C@H](CCCNC(=N)N)NC(=O)[C@H](CC2CCCCC2)NC(=O)[C@H](CC2CCCCC2)NC(=O)[C@H](CCCNC(=N)N)NC1=O (I: Ac-[Cha]CR[Cha][Cha]RRLCR-NH2 / II: 5TAMRA-[Cha]CR[Cha][Cha]RRLCR-NH2; disulfide I:2-II:9, I:9-II:2)	53
		CC(=O)N[C@@H](CC1CCCCC1)C(=O)N[C@H]1CSSC[C@@H](C(=O)N[C@@H](CCCNC(=N)N)C(N)=O)NC(=O)[C@H](CC2CCCCC2)NC(=O)[C@H](CCCNC(=N)N)NC(=O)[C@H](CCCNC(=N)N)NC(=O)[C@H](CC2CCCCC2)NC(=O)[C@H](CC2CCCCC2)NC(=O)[C@H](CCCNC(=N)N)NC(=O)[C@@H](NC(=O)[C@H](CC2CCCCC2)NC(=O)c2ccc3c(c2)C(=O)OC32c3ccc(N(C)C)cc3Oc3cc(N(C)C)ccc32)CSSC[C@@H](C(=O)N[C@@H](CCCNC(=N)N)C(N)=O)NC(=O)[C@H](CC2CCCCC2)NC(=O)[C@H](CCCNC(=N)N)NC(=O)[C@H](CCCNC(=N)N)NC(=O)[C@H](CC2CCCCC2)NC(=O)[C@H](CC2CCCCC2)NC(=O)[C@H](CCCNC(=N)N)NC1=O (I: Ac-[Cha]CR[Cha][Cha]RR[Cha]CR-NH2 / II: 5TAMRA-[Cha]CR[Cha][Cha]RR[Cha]CR-NH2; disulfide I:2-II:9, I:9-II:2)	53

From ChEMBL document CHEMBL5634162, “Cyclohexylalanine-Containing α-Helical Amphipathic Peptide Targets Cardiolipin, Rescuing Mitochondrial Dysfunction in Kidney Injury” (J Med Chem, 2024)
